Data published in ChEMBL document CHEMBL1126929, “Syntheses of 2,5- and 2,6-difluoronorepinephrine, 2,5-difluoroepinephrine, and 2,6-difluorophenylephrine: effect of disubstitution with fluorine on adrenergic activity” (J Med Chem, 1993).
Values belong to the compound of their own block, whether it stands above or below them.

Columns and labels:
[1] = target: T1, Adrenergic receptor alpha-1 (Rattus norvegicus, UniProt P15823+P23944+P43140); assay: Displacement of [3H]WB-4101 from adrenergic alpha 1 receptor of rat cerebral cortical membranes; format: cell membranes, Membrane
T1 sequence (P15823 whole entry): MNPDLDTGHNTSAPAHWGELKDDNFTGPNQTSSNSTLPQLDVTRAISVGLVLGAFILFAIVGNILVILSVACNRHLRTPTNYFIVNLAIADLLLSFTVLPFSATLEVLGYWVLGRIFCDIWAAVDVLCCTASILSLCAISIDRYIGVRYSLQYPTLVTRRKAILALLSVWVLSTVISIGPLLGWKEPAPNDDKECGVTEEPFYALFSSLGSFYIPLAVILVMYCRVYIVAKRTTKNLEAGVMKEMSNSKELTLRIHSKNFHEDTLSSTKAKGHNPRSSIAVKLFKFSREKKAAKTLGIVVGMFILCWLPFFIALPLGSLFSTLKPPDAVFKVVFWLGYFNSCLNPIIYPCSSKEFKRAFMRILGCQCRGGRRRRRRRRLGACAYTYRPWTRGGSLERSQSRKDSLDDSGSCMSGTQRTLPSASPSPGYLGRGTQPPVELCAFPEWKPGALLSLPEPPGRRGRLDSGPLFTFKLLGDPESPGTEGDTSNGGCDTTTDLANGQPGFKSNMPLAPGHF
T1 sequence (P23944 whole entry): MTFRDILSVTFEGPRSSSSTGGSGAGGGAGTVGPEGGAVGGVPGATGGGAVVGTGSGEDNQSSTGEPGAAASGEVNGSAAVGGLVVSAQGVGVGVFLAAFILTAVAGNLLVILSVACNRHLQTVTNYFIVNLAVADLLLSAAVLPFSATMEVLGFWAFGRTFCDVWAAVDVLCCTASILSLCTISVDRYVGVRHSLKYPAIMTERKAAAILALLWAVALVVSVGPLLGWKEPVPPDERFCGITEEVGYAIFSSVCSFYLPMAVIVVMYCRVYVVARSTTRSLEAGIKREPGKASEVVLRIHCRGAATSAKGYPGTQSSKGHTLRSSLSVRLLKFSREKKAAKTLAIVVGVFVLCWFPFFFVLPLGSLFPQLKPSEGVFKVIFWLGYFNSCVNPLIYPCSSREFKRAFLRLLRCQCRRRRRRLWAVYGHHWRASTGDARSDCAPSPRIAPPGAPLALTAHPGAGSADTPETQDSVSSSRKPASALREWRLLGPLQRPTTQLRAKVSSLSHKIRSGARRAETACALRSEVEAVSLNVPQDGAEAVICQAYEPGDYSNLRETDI
T1 sequence (P43140 whole entry): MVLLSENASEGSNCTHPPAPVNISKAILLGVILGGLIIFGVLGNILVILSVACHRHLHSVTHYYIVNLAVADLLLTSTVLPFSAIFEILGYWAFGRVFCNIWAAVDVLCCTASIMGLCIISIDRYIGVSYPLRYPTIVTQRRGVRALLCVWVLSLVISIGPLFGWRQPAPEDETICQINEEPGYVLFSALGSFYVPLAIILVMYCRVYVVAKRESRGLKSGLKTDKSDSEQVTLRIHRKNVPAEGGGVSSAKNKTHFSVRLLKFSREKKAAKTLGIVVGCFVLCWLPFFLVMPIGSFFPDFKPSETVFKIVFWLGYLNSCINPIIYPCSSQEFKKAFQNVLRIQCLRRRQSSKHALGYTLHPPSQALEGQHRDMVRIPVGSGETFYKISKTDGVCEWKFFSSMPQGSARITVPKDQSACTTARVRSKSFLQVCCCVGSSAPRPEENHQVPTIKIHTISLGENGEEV

Cavia porcellus = organism: Cavia porcellus; assay: Effective concentration for stimulation of [3H]phosphoinositide formation in guinea pig synaptoneurosomes expressing alpha-1 receptor; format: functional
Method in brief: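 α1 agonism was read as stimulation of [³H]phosphoinositol formation in guinea pig synaptoneurosomes. EC50 is given as a mean. Efficacy is expressed relative to the parent amine set at 100.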

[2] = target: T2, Adrenergic receptor alpha-2 (Rattus norvegicus, UniProt P22086+P19328+P22909); assay: Displacement of [3H]clonidine from adrenergic alpha 2 receptor of rat cerebral cortical membranes; format: cell membranes, Membrane
T2 sequence (P22086 whole entry): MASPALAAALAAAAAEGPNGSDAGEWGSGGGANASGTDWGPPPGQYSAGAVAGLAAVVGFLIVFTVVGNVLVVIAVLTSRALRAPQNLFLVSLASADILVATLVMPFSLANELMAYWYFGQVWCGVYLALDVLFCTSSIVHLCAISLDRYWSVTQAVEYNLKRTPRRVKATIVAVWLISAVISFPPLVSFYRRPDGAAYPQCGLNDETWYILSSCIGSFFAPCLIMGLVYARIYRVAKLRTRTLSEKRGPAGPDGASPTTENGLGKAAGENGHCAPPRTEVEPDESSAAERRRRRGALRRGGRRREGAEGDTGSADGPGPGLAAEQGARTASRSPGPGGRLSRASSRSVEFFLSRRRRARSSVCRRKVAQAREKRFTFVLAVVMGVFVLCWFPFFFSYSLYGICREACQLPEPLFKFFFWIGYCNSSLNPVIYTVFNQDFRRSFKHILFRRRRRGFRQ
T2 sequence (P19328 whole entry): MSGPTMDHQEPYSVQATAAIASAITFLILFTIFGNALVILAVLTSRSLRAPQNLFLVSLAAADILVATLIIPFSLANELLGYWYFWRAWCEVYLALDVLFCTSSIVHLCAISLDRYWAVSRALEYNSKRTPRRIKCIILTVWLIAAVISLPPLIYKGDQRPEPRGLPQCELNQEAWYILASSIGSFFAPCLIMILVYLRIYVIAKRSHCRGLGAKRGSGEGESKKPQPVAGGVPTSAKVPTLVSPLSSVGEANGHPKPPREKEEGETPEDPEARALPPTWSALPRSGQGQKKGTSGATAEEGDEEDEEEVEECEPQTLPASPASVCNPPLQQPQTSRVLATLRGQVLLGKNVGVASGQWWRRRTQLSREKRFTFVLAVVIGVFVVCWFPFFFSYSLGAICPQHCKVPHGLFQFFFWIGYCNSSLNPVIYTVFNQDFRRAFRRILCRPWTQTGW
T2 sequence (P22909 whole entry): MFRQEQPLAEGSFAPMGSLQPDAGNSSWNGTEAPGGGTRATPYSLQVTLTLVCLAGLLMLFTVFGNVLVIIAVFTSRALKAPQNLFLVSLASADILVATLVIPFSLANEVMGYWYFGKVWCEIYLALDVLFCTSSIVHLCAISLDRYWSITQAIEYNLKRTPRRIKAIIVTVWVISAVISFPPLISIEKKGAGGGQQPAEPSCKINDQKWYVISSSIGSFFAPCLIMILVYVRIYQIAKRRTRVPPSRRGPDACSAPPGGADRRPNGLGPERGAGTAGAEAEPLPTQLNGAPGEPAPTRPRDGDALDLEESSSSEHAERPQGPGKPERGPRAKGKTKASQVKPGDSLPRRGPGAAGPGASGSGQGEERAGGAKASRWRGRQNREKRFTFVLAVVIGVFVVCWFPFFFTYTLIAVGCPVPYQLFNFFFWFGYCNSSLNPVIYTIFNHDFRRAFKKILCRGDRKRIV

[3] = target: Beta-1 adrenergic receptor (Rattus norvegicus, UniProt P18090); assay: Displacement of [3H]dihydroalprenolol from adrenergic beta 1 receptor of rat cerebral cortical membranes; format: cell membranes, Membrane
Adrenergic receptor beta = Adrenergic receptor beta (Rattus norvegicus, UniProt P18090+P10608+P26255); assay: Stimulation of cyclic AMP accumulation in C6 glioma cells expressing adrenergic beta receptor; format: functional, cell-based
Method in brief: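 β agonism was read as stimulation of cyclic AMP accumulation in rat C6 glioma cells. EC50 is given as a mean. Efficacy is expressed relative to the parent amine set at 100.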

[4] = target: Beta-2 adrenergic receptor (Rattus norvegicus, UniProt P10608); assay: Binding affinity against adrenergic beta 2 receptor versus 1 nM [3H]dihydroalprenolol in rat […] cerebellar membranes; format: cell membranes, Cerebellum, Membrane
Chain of Beta-2 adrenergic receptor (P10608 whole entry): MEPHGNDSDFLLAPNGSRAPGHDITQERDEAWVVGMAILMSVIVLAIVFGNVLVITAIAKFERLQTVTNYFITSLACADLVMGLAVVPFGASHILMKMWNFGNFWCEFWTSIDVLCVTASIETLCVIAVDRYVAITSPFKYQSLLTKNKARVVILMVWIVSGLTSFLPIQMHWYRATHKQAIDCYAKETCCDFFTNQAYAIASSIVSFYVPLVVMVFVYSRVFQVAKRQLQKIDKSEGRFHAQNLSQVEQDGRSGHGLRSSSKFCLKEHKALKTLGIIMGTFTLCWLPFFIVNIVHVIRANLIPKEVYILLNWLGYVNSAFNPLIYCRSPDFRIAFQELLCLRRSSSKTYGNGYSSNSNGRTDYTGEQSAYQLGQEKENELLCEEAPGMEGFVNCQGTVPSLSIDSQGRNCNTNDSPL

Chain of Beta-1 adrenergic receptor (P18090 whole entry): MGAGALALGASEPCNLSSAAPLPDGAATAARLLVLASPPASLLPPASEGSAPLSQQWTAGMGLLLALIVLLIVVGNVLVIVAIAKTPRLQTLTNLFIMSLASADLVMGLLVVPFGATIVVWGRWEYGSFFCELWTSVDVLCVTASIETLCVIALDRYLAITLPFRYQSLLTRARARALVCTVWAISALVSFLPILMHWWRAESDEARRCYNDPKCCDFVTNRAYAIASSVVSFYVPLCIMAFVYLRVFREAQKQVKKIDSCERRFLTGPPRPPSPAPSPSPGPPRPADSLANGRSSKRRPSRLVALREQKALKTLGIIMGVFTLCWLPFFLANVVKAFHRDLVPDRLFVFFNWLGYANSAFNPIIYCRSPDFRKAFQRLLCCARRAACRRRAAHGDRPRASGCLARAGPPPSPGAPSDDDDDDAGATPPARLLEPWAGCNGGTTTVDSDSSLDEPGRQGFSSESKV

SMILES: CNCC(O)c1c(F)ccc(O)c1F (stereo not given)
Ki [1]: 17 µM
EC50 (Cavia porcellus): 4.3 µM
Ki [2]: 0.94 µM
Ki [3]: 81 µM

SMILES: NCC(O)c1cc(F)c(O)c(O)c1F (stereo not given)
Ki [1]: 24 µM
EC50 (Cavia porcellus): 83 µM
Ki [2]: 3.5 µM
Ki [3]: 5.6 µM

SMILES: NCC(O)c1cc(O)c(O)cc1F (stereo not given)
EC50 (Cavia porcellus): 4.2 µM

SMILES: NCC(O)c1c(F)cc(O)c(O)c1F (stereo not given)
EC50 (Adrenergic receptor beta): > 100 µM
EC50 (Cavia porcellus): > 100 µM
Ki [2]: 0.75 µM
Ki [3]: > 50 µM

SMILES: NCC(O)c1ccc(O)c(O)c1F (stereo not given)
Ki [1]: 23 µM
EC50 (Cavia porcellus): > 180 µM
Ki [2]: 2.1 µM

Ki [3]: 1.2 µM
SMILES: CNC[C@H](O)c1ccc(O)c(O)c1 [EPINEPHRINE]

SMILES: CNCC(O)c1cc(O)c(O)cc1F (stereo not given)
EC50 (Adrenergic receptor beta): > 1.5 µM
Ki [2]: 0.009 µM
Ki [3]: 63 µM

SMILES: CNCC(O)c1cc(F)c(O)c(O)c1F (stereo not given)
Ki [1]: 39 µM
Ki [4]: 0.71 µM
EC50 (Cavia porcellus): 2.6 µM
Ki [2]: 1.2 µM
Ki [3]: 2.3 µM

SMILES: CNCC(O)c1cccc(O)c1F (stereo not given)
Ki [1]: 17 µM
EC50 (Cavia porcellus): 80 µM
Ki [2]: 1.2 µM
Ki [3]: 4 µM

SMILES: CNCC(O)c1cc(O)ccc1F (stereo not given)
Ki [1]: 2.1 µM
EC50 (Cavia porcellus): 8 µM
Ki [2]: 0.23 µM
Ki [3]: 180 µM

SMILES: CNCC(O)c1ccc(O)c(O)c1F (stereo not given)
Ki [2]: 0.066 µM

SMILES: CNCC(O)c1ccc(F)c(O)c1 (stereo not given)
EC50 (Cavia porcellus): 16 µM

SMILES: NCC(O)c1cc(O)c(O)c(F)c1 (stereo not given)
Ki [1]: 2.3 µM
Ki [4]: 5.5 µM
Ki [2]: 0.15 µM
Ki [3]: 1.5 µM

SMILES: CNC[C@H](O)c1cccc(O)c1 [PHENYLEPHRINE]
EC50 (Cavia porcellus): 6 µM
